According to ChEMBL document CHEMBL1134075, “Synthesis and hydrolytic stability studies of albendazole carrier prodrugs” (Bioorg Med Chem Lett, 2001):

How the values were obtained:
[1] = Partition coefficient (logP); format: physicochemical; settings: octanol/water
In short: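 Determined by RP-HPLC. log K = log[(tr − t0)/t0], with t0 the elution time of methanol. log K0 at 0% methanol was obtained by linear regression of log K versus percent methanol, using standards.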

[2] = Half life of the at pH 5.0; format: ADME
In short: (§1)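 Buffer hydrolysis at 37 °C in HCl, acetate, phosphate or borate buffers. Methanolic stock was added to preheated buffer in screw-capped tubes, giving about 4×10^-4 M final (1% methanol). Samples were taken at intervals and chromatographed immediately by HPLC. First-order k_obs came from the slope of log % formed albendazole versus time, and t1/2 = 0.693/k_obs.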

[3] = Half life of the at pH 7.4; format: ADME; in short: as §1
[4] = First order rate constant, k was determined at pH 5.0; format: ADME; in short: as §1
[5] = First order rate constant, k was determined in pig liver Esterase; format: ADME, tissue-based, Sus scrofa
In short: (§2)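 Pig liver esterase used in place of plasma, at 37 °C with initial 4×10^-4 M (1% methanol). Samples were C18-extracted over time and albendazole formation was tracked by HPLC. k_obs was taken from the slope of log % formed albendazole versus time, and t1/2 = 0.693/k_obs. Mean ± SD.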

[6] = Half life of the in pig liver Esterase; format: ADME, Sus scrofa; in short: as §2
[7] = First order rate constant, k was determined in human plasma; format: ADME, cell-free
In short: (§3)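 Incubation at 37 °C in 80% human plasma, initial 4×10^-4 M (1% methanol). Plasma samples withdrawn at various times were extracted on a C18 cartridge, and appearance of albendazole was followed by HPLC. First-order k_obs came from the slope of log % formed albendazole versus time, and t1/2 = 0.693/k_obs. Mean ± SD.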

[8] = Half life of the in human plasma; format: ADME, cell-free; in short: as §3
[9] = First order rate constant, k was determined at pH 7.4; format: ADME; in short: as §1
[10] = First order rate constant, k was determined at pH 3; format: ADME; in short: as §1
[11] = First order rate constant, k was determined at pH 2; format: ADME; in short: as §1
[12] = First order rate constant, k was determined at pH 8; format: ADME; in short: as §1
[13] = First order rate constant, k was determined at pH 1; format: ADME; in short: as §1
[14] = First order rate constant, k was determined at pH 4; format: ADME; in short: as §1
[15] = First order rate constant, k was determined at pH 9; format: ADME; in short: as §1
[16] = First order rate constant, k was determined at pH 6; format: ADME; in short: as §1
[17] = First order rate constant, k was determined at pH 5; format: ADME; in short: as §1

| logP [1] | half-life [2] [h] | half-life [3] [h] | k [4] | k [5] | half-life [6] [h] | k [7] | half-life [8] [h] | Structure (SMILES) | also measured |
| --- | --- | --- | --- | --- | --- | --- | --- | --- | --- |
| 2.82 | – | – | – | – | – | – | – | CCCSc1ccc2c(c1)nc(NC(=O)OC)n2C(C)=O | – |
| 3.92 | – | – | – | – | – | – | – | CCCSc1ccc2c(c1)nc(NC(=O)OC)n2C(=O)CCC | – |
| 3.17 | – | – | – | – | – | – | – | CCCSc1ccc2c(c1)nc(NC(=O)OC)n2C(=O)CC | – |
| 3.92 | 5.27 | 2.02 | 2.19 10e-3 min-1 | 100.14 10e-3 min-1 | 0.115 | 83.29 10e-3 min-1 | 0.139 | CCCSc1ccc2c(c1)nc(NC(=O)OC)n2C(=O)OCC | k [9]: 5.73 10e-3 min-1 |
| 3.19 | 2.74 | 2 | 4.21 10e-3 min-1 | 99.14 10e-3 min-1 | 0.117 | 96.33 10e-3 min-1 | 0.12 | CCCSc1ccc2nc(NC(=O)OC)n(C(=O)OCC)c2c1 | k [9]: 5.78 10e-3 min-1 |
| 2.91 | 3.84 | 2.05 | 3.01 10e-3 min-1 | 15.29 10e-3 min-1 | 0.755 | 12.43 10e-3 min-1 | 0.929 | CCCSc1ccc2c(c1)nc(NC(=O)OC)n2COC(=O)c1ccc(N)cc1.Cl | k [10]: 0.0323 min⁻¹; k [11]: 0.2826 min⁻¹; k [12]: 1.8066 min⁻¹; k [13]: 0.3203 min⁻¹; k [14]: 0.0087 min⁻¹; k [15]: 8 min⁻¹; k [16]: 0.0036 min⁻¹; k [17]: 0.003 min⁻¹ |

| Structure (SMILES) | logP [1] | half-life [2] [h] | half-life [3] [h] | k [4] | k [5] | half-life [6] [h] | k [7] | half-life [8] [h] | also measured |
| --- | --- | --- | --- | --- | --- | --- | --- | --- | --- |
| CCCSc1ccc2nc(NC(=O)OC)[nH]c2c1 [ALBENDAZOLE] | 3.07 | – | – | – | – | – | – | – | – |
